The target in assay [1] is T1, Phospholipase A2, membrane associated (Homo sapiens, UniProt P14555).
T1 sequence (P14555 whole entry): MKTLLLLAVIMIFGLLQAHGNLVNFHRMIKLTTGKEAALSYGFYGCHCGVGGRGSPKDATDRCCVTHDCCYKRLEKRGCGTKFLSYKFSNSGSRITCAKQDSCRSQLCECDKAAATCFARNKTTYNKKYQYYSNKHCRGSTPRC
The assay can be described thus: Inhibition of human nonpancreatic secretory phospholipase A2. A digest of the protocol: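 Inhibitor preincubated with substrate 10 min at 25 °C. Enzyme added to start; ex 377/em 470 nm read kinetically for 20 min. IC50 from initial rates via V0/V = 1 + [I]/IC50; three separate experiments.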

Assay [2] concerns the target T2, Leukotriene A-4 hydrolase (Homo sapiens, UniProt P09960).
T2 sequence (P09960 whole entry): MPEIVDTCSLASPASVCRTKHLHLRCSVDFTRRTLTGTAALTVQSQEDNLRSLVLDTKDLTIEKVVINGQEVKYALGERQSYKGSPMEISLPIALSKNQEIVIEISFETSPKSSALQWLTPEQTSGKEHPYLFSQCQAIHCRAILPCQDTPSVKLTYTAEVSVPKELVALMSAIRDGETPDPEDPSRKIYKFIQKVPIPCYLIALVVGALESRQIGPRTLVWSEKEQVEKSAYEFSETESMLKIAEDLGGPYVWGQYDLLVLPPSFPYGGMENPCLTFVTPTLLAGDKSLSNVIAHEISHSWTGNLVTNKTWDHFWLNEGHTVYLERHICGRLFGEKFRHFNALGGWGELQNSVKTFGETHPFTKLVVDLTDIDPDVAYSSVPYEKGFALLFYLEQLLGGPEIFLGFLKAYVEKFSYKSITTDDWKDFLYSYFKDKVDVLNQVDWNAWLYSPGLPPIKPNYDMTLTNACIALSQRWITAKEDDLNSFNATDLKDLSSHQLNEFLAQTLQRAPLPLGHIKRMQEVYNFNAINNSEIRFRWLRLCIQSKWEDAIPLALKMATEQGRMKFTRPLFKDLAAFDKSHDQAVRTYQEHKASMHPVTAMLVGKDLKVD
The assay can be described thus: Inhibition of epoxide hydrolase activity of human leukotriene A4 hydrolase assessed as LTB4 level by ELISA. A digest of the protocol: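 LTA4 prepared by hydrolysing LTA4 methyl ester in cold acetone/NaOH under nitrogen. Enzyme (300 ng) preincubated with compound 15 min at 37 °C in 10 mM sodium phosphate pH 7.4, 4 mg/mL BSA, 5% DMSO. Reaction started with LTA4 (150 nM final), 10 min at 37 °C, stopped by dilution into buffer; LTB4 measured by ELISA. Three separate experiments.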
In general terms: An ELISA detects its analyte on a solid surface through an enzyme-linked reagent.

In assay [3] the target is T2, Leukotriene A-4 hydrolase. The assay can be described thus: Inhibition of aminopeptidase activity of human leukotriene A4 hydrolase assessed as para-nitroanilide release by spectrophotometry. A digest of the protocol: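 Enzyme (1-20 µg) in 50 mM Tris-HCl pH 8.0 with 100 mM NaCl at 37 °C; inhibitor preincubated 2 min; 5% v/v DMSO final. Started with 0.125 mM Ala-p-nitroanilide; p-NA formation followed at 405 nm for 15 min, quantified against p-NA standard curve. IC50 from initial rates across inhibitor concentrations via V0/V = 1 + [I]/IC50; three separate experiments.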

The IC50 is the concentration that inhibits the measured activity by half. `NC(Cc1c[nH]c2ccc(OCc3ccccc3)cc12)C(=O)O` (stereo not given): the figures for the IC50 in assay [1], in assay [2] and in assay [3] were 42.1 µM, 231 µM and 17.3 µM, respectively.
`NCCOc1ccc(Oc2ccccc2)cc1`: in assay [1], the midpoint of inhibition, the IC50, lay at 7.3 µM.
`O=C(C[n+]1ccc(Cc2ccc([N+](=O)[O-])cc2)cc1)c1ccccc1`: the values for the IC50 in assay [1], in assay [2] and in assay [3] were 43.7 µM, 386 µM and 23.4 µM, respectively.
As to `NCCc1c[nH]c2c(OCc3ccccc3)cccc12`, the IC50 was 52.5 µM in assay [1], 217 µM in assay [2] and 12.5 µM in assay [3].

The values are drawn from ChEMBL document CHEMBL1151772, “Discovery of multitarget inhibitors by combining molecular docking with common pharmacophore matching” (J Med Chem, 2008).
